Published values of several laboratories.
Each line is one published result; the experiments were not run side by side.
Target: cAMP-dependent protein kinase catalytic subunit PRKX (PRKX, Homo sapiens, UniProt P51817)
Sequence (P51817 1-358, as in one of the studies): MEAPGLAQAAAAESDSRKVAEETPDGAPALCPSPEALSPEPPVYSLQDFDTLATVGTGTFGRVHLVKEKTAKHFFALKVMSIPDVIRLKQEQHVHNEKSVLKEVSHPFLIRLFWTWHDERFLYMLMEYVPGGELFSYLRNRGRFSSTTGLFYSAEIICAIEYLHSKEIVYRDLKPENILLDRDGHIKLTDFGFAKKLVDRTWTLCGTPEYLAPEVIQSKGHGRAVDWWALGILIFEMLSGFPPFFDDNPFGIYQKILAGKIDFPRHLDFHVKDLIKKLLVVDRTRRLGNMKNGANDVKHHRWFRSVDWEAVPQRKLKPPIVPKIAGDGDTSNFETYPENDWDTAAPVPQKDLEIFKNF

`Cc1cc(NC(=O)c2cccc(S(F)(F)(F)(F)F)c2)cc(-n2ccn3nc(-c4cccnc4)cc23)c1` gave a remaining binding of 100% (cell-free assay; competition with immobilised ligand; 1 µM).
`COc1cc(Cl)c(C(=O)N[C@@H](CN[C@H]2CC[C@@H](N)CC2)Cc2ccc(C#N)cc2)cc1-c1ccc(CN[C@H](C)c2ccc(C)cc2)o1` gave a remaining activity of 97% (enzyme activity; inhibitor; 1 µM).
`CS(=O)(=O)N1CCCC(NC(=O)[C@H](CCC2CCCCC2)NC(=O)c2ccc(CNc3ncnc4c3nnn4-c3ccccc3)cc2)C1` (some centres unmarked) gave a remaining binding of 100% (cell-free assay; competition with immobilised ligand; 0.1 µM).
`O=C1Nc2ccc(Cl)cc2C1=Cc1cc(Cl)c(O)c(Cl)c1` gave a remaining signal of 92.1% (cell-free assay; 0.5 µM).
For `CN1CC(Oc2cnc(C#N)cc2-c2ccn3nc(NC(=O)C4CC4)cc3c2)C1`, the inhibition was 5% (enzyme activity; inhibitor; 1 µM).
With `CNC(=O)c1ccc(Nc2ncc(C(F)(F)F)c(NCc3nccnc3N(C)S(C)(=O)=O)n2)cc1` the remaining binding was 95% (cell-free assay; competition with immobilised ligand; 0.1 µM).
`Cc1cc(NC(=O)c2cccc3cc(-c4cccc5[nH]nc(N)c45)ccc23)ccc1F` has an activity vs control of 101% (enzyme activity; inhibitor; 0.1 µM).
With `COc1cc2ncnc(Nc3ccc(Oc4ccccc4)cc3C)c2cc1OC` the inhibition was 6% (enzyme activity; inhibitor; 1 µM).
The remaining binding of `C[C@@H](c1cccc(C#N)c1)n1cc(Cl)cc(C(N)=O)c1=N` is reported as 100% (cell-free assay; competition with immobilised ligand; 1 µM).
The inhibition of `CCCS(=O)(=O)Nc1ccc(F)c(C(=O)c2c[nH]c3ncc(-c4ccc(Cl)cc4)cc23)c1F` is reported as less than 10% (enzyme activity; inhibitor; 1 µM).
`CCN(CC)CCNC(=O)c1c(C)[nH]c(/C=C2\C(=O)Nc3ccc(F)cc32)c1C` gave an inhibition of 15% (enzyme activity; inhibitor; 10 µM).
`CC/C(=N\NC(=O)C(C)Nc1ccccc1)c1ccc(O)c(C)c1O` (centres unmarked) has an inhibition of 45.2% (enzyme activity; inhibitor; 0.1 µM).
With `CCOc1cc(-c2nncn2C)ccc1Nc1ncc2cc(C)nc(NCC(C)(C)C)c2n1` the inhibition was less than 15% (enzyme activity; inhibitor; FRET; 1 µM).
`CNC(=O)c1cc(Oc2ccc(NC(=O)Nc3ccc(Cl)c(C(F)(F)F)c3)cc2)ccn1` gave an inhibition of 8% (enzyme activity; inhibitor; 0.3 µM).
`CC(C)(C)c1nc2c(s1)c1nc(N)ncc1c1ccc(NS(=O)(=O)c3c(F)cccc3F)c(F)c12` gave a remaining activity of 82% (enzyme activity; inhibitor; radiometric; 1 µM).
With `O=C1NC(c2ccccn2)Sc2ccccc21` (centres unmarked) the remaining binding was 100% (cell-free assay; competition with immobilised ligand; 1 µM).
With `Cc1ccc(NC(=O)c2ccc(CN3CCN(C)CC3)cc2)cc1Nc1nc(-c2cccnc2)cs1` the remaining signal was 99.5% (cell-free assay; 0.5 µM).
For `Cc1sc(C(=O)NC2COC2)cc1-n1cc(NC(=O)Nc2c(F)cccc2Cl)cn1`, the remaining activity was 87.5% (enzyme activity; inhibitor; 10 µM).
`O=C1NC(=O)c2cc(Nc3ccc(F)cc3)c(Nc3ccc(F)cc3)cc21` gave a remaining signal of 103% (cell-free assay; 0.5 µM).
`CNCc1ccccc1-c1csc([C@@H](C)Nc2nc(C)nc3cc(OC)c(OC)cc23)c1` gave a remaining binding of 67% (cell-free assay; competition with immobilised ligand; 1 µM).
`Cn1cnc(Br)c1C1=CN(c2ncnc3[nH]cnc23)CCS1` has an inhibition of 92.8% (enzyme activity; inhibitor; radiometric; 2 µM).
For `Cc1ccc(Nc2nccc(N(C)c3ccc4c(C)n(C)nc4c3)n2)cc1S(N)(=O)=O`, the inhibition was 88% (enzyme activity; inhibitor; 10 µM).
For `C[C@@]1(Cc2ccc(C#N)cc2)C(=O)N(c2cc(Cl)cc(Cl)c2)c2ncc(C(=O)NC3(c4nc(C5CCC5)no4)CC3)n21`, the remaining binding was 100% (cell-free assay; competition with immobilised ligand; 1 µM).
`Cc1cnc(NC2CCOCC2)nc1-n1cnc(C(=O)NC(CN)c2cc(F)cc(Cl)c2)c1` (centres unmarked) has a remaining activity of 24% (enzyme activity; inhibitor; radiometric; 1 µM).
For `CO[C@@H](C)c1c(Nc2ccc([C@@H](N(C)C(=O)C3CCS(=O)(=O)CC3)C(F)(F)F)cc2)cnc2cc(Cl)nn12`, the remaining binding was 84% (cell-free assay; competition with immobilised ligand; 1 µM).
`CCCOc1ccc(OC)c(F)c1C(=O)c1ccc(C(=O)N[C@@H]2CNC[C@H]2NC(=O)c2ccc3[nH]ncc3c2)cc1` has a remaining activity of 5% (enzyme activity; inhibitor; 0.5 µM).
